Test system: Fibroblast
Experiment: Multiplex assay against human fibroblast
Format: toxicity, cell-based
Outline: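 Cells stained live at seeding with Hoechst33342, BioTracker Green Microtubule Cytoskeleton Dye, MitoTracker Red and Annexin V Alexa Fluor 680 were imaged on a CQ1 microscope at 37°C and 5% CO2 after compound addition. Their classification by CellPathfinder machine-learning gating ran from Hoechst high-intensity objects versus normal cells, to healthy, pyknosed or fragmented nuclei among normal cells, to mitotic or apoptotic among pyknosed cells. Tubulin, mitochondrial-mass and membrane-permeability phenotypes are per cents of healthy-nucleus cells.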

[1] = 12 h, 1 µM, compound concentration 1 uM, replicate 1
[2] = 12 h, 1 µM, compound concentration 1 uM, replicate 2
[3] = 12 h, 10 µM, compound concentration 10 uM, replicate 1
[4] = 12 h, 10 µM, compound concentration 10 uM, replicate 2
[5] = 24 h, 1 µM, compound concentration 1 uM, replicate 1
[6] = 24 h, 1 µM, compound concentration 1 uM, replicate 2
[7] = 24 h, 10 µM, compound concentration 10 uM, replicate 1
[8] = 24 h, 10 µM, compound concentration 10 uM, replicate 2
[9] = 48 h, 1 µM, compound concentration 1 uM, replicate 1
[10] = 48 h, 1 µM, compound concentration 1 uM, replicate 2
[11] = 48 h, 10 µM, compound concentration 10 uM, replicate 1
[12] = 48 h, 10 µM, compound concentration 10 uM, replicate 2

## CN1CCN(c2ccc(OC(F)(F)F)c(Nc3ncc4c(n3)-c3c(c(C(N)=O)nn3CCO)CC4)c2)CC1 [ONVANSERTIB]
[1]
  Population Apoptotic (%): 63%
  Population Fragmented Nuclei (%): 23%
  Population Healthy Nuclei (%): 35%
  Population Hoechst High Intensity Objects (%): 19%
  Population Membrane Permeable-Phenotype (%): 29%
  Population Mitochondria Different-Phenotype (%): 10%
  Population Mitotic Cells (%): 36%
  Population Normal (%): 80%
  Population Pyknosed Nuclei (%): 40%
  Population Tubulin-Different-Phenotype (%): 41%
  Total Cell Count: 168
[2]
  Population Apoptotic (%): 25%
  Population Fragmented Nuclei (%): 11%
  Population Healthy Nuclei (%): 80%
  Population Hoechst High Intensity Objects (%): 14%
  Population Membrane Permeable-Phenotype (%): 0%
  Population Mitochondria Different-Phenotype (%): 14%
  Population Mitotic Cells (%): 75%
  Population Normal (%): 85%
  Population Pyknosed Nuclei (%): 7%
  Population Tubulin-Different-Phenotype (%): 16%
  Total Cell Count: 66
[3]
  Population Apoptotic (%): 68%
  Population Fragmented Nuclei (%): 34%
  Population Healthy Nuclei (%): 36%
  Population Hoechst High Intensity Objects (%): 15%
  Population Membrane Permeable-Phenotype (%): 3%
  Population Mitochondria Different-Phenotype (%): 9%
  Population Mitotic Cells (%): 32%
  Population Normal (%): 84%
  Population Pyknosed Nuclei (%): 29%
  Population Tubulin-Different-Phenotype (%): 64%
[4]
  Population Apoptotic (%): 40%
  Population Fragmented Nuclei (%): 9%
  Population Healthy Nuclei (%): 78%
  Population Hoechst High Intensity Objects (%): 19%
  Population Membrane Permeable-Phenotype (%): 0%
  Population Mitochondria Different-Phenotype (%): 84%
  Population Mitotic Cells (%): 60%
  Population Normal (%): 80%
  Population Pyknosed Nuclei (%): 12%
  Population Tubulin-Different-Phenotype (%): 78%
  Total Cell Count: 61
[5]
  Population Apoptotic (%): 53%
  Population Fragmented Nuclei (%): 25%
  Population Healthy Nuclei (%): 41%
  Population Hoechst High Intensity Objects (%): 24%
  Population Membrane Permeable-Phenotype (%): 25%
  Population Mitochondria Different-Phenotype (%): 7%
  Population Mitotic Cells (%): 46%
  Population Normal (%): 75%
  Population Pyknosed Nuclei (%): 33%
  Population Tubulin-Different-Phenotype (%): 61%
  Total Cell Count: 165
[6]
  Population Apoptotic (%): 57%
  Population Fragmented Nuclei (%): 21%
  Population Healthy Nuclei (%): 65%
  Population Hoechst High Intensity Objects (%): 5%
  Population Membrane Permeable-Phenotype (%): 5%
  Population Mitochondria Different-Phenotype (%): 32%
  Population Mitotic Cells (%): 42%
  Population Normal (%): 94%
  Population Pyknosed Nuclei (%): 13%
  Population Tubulin-Different-Phenotype (%): 11%
  Total Cell Count: 73
[7]
  Population Apoptotic (%): 58%
  Population Fragmented Nuclei (%): 39%
  Population Healthy Nuclei (%): 37%
  Population Hoechst High Intensity Objects (%): 18%
  Population Membrane Permeable-Phenotype (%): 28%
  Population Mitochondria Different-Phenotype (%): 0%
  Population Mitotic Cells (%): 41%
  Population Normal (%): 81%
  Population Pyknosed Nuclei (%): 23%
  Population Tubulin-Different-Phenotype (%): 66%
  Total Cell Count: 127
[8]
  Population Apoptotic (%): 40%
  Population Fragmented Nuclei (%): 11%
  Population Healthy Nuclei (%): 77%
  Population Hoechst High Intensity Objects (%): 16%
  Population Membrane Permeable-Phenotype (%): 5%
  Population Mitochondria Different-Phenotype (%): 82%
  Population Mitotic Cells (%): 60%
  Population Normal (%): 83%
  Population Pyknosed Nuclei (%): 11%
  Population Tubulin-Different-Phenotype (%): 55%
  Total Cell Count: 55
[9]
  Population Apoptotic (%): 53%
  Population Fragmented Nuclei (%): 38%
  Population Healthy Nuclei (%): 37%
  Population Hoechst High Intensity Objects (%): 21%
  Population Membrane Permeable-Phenotype (%): 25%
  Population Mitochondria Different-Phenotype (%): 6%
  Population Mitotic Cells (%): 46%
  Population Normal (%): 78%
  Population Pyknosed Nuclei (%): 24%
  Population Tubulin-Different-Phenotype (%): 65%
  Total Cell Count: 146
[10]
  Population Apoptotic (%): 40%
  Population Fragmented Nuclei (%): 25%
  Population Healthy Nuclei (%): 68%
  Population Hoechst High Intensity Objects (%): 17%
  Population Membrane Permeable-Phenotype (%): 13%
  Population Mitochondria Different-Phenotype (%): 1%
  Population Mitotic Cells (%): 60%
  Population Normal (%): 82%
  Population Pyknosed Nuclei (%): 5%
  Population Tubulin-Different-Phenotype (%): 23%
[11]
  Population Apoptotic (%): 50%
  Population Fragmented Nuclei (%): 46%
  Population Healthy Nuclei (%): 40%
  Population Hoechst High Intensity Objects (%): 23%
  Population Membrane Permeable-Phenotype (%): 19%
  Population Mitochondria Different-Phenotype (%): 9%
  Population Mitotic Cells (%): 50%
  Population Normal (%): 76%
  Population Pyknosed Nuclei (%): 13%
  Population Tubulin-Different-Phenotype (%): 69%
  Total Cell Count: 136
[12]
  Population Fragmented Nuclei (%): 37%
  Population Healthy Nuclei (%): 58%
  Population Hoechst High Intensity Objects (%): 20%
  Population Membrane Permeable-Phenotype (%): 7%
  Population Mitochondria Different-Phenotype (%): 4%
  Population Normal (%): 79%
  Population Pyknosed Nuclei (%): 4%
  Population Tubulin-Different-Phenotype (%): 73%
  Total Cell Count: 241

Source: ChEMBL document CHEMBL4689842, “EUbOPEN Chemogenomics Library wave 1” (2021)
